ChEMBL document CHEMBL1127489, “Synthesis of novel N-phosphonoalkyl dipeptide inhibitors of human collagenase” (J Med Chem, 1994)

Target: T1, Interstitial collagenase (Homo sapiens, UniProt P03956)
T1 sequence (P03956 whole entry): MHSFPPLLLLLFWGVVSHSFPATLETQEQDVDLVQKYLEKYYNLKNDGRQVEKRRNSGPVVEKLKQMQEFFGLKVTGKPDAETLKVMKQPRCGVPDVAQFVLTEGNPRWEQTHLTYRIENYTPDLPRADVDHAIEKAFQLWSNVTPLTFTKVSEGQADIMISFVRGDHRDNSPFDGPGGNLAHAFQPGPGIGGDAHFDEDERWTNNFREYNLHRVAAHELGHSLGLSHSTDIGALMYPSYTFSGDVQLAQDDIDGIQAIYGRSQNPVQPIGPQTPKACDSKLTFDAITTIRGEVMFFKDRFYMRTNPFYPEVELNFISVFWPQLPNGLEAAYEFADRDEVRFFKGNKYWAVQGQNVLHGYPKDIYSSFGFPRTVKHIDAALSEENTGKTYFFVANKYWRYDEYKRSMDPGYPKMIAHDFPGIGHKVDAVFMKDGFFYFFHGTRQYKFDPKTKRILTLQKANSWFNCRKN
Assay: Inhibition of degradation of radiolabeled rat skin type I collagen by semipurified human lung fibroblast collagenase
Method in brief: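 Collagenase from WI-38 human lung fibroblast culture supernatants, trypsin-activated and semipurified. Substrate was 3H- or 14C-acetylated rat skin type I collagen, 100 μg/tube, added at 4 °C. Enzyme amount set to degrade 70% of collagen. Compounds were dissolved in MeOH by sonication and serially diluted. Incubation ran 1000 min at 37 °C, then centrifugation at 4 °C. Supernatant soluble peptides were scintillation counted.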

| IC50 [nM] | SMILES |
| --- | --- |
| 4320 | CC[C@H](N[C@@H](CC(C)C)C(=O)N[C@@H](CCCCN)C(=O)NC)P(=O)(O)O |
| 290 | CC[C@H](N[C@@H](CC(C)C)C(=O)N[C@@H](CCCNC(=N)N)C(=O)NC)P(=O)(O)O |
| 260 | CNC(=O)[C@H](Cc1ccc(OC)cc1)NC(=O)[C@H](CC(C)C)N[C@H](C)P(=O)(O)O |
| 2900 | CNC(=O)[C@H](Cc1ccc(OC)cc1)NC(=O)C(CC(C)C)NC(CC(C)C)P(=O)(O)O (stereo not given in full) |
| 760 | CC[C@H](N[C@@H](CC(C)C)C(=O)N[C@@H](Cn1cccn1)C(=O)NC)P(=O)(O)O |
| > 10000 | CC[C@H](N[C@H](CC(C)C)C(=O)N[C@@H](Cc1ccccc1)C(=O)NC)P(=O)(O)O |
| 15600 | CC[C@H](N[C@H](CC(C)C)C(=O)N[C@@H](Cc1ccc(OC)cc1)C(=O)NC)P(=O)(O)O |
| > 100000 | CCC(NC(CC(C)C)C(=O)N[C@@H](Cc1ccc(OC)cc1)C(=O)NC)[PH](=O)O (stereo not given in full) |
| 350 | CNC(=O)[C@H](Cc1ccc(OC)cc1)NC(=O)[C@H](CC(C)C)N[C@@H](CCNC(=O)OCc1ccccc1)C(=O)O |
| 240 | CC[C@@H](N[C@@H](CC(C)C)C(=O)N[C@@H](Cc1ccccc1)C(=O)NC)P(=O)(O)O |
| > 10000 | CC[C@@H](N[C@H](CC(C)C)C(=O)N[C@@H](Cc1ccccc1)C(=O)NC)P(=O)(O)O |
| 15700 | CCCC(NC(CC(C)C)C(=O)N[C@@H](Cc1ccc(OC)cc1)C(=O)NC)P(=O)(O)O (stereo not given in full) |
| 520 | CNC(=O)[C@H](Cc1ccc(OC)cc1)NC(=O)[C@H](CC(C)C)N[C@@H](C)P(=O)(O)O |
| 1820 | CNC(=O)[C@H](Cc1ccccc1)NC(=O)[C@H](CC(C)C)N[C@H](CCc1ccccc1)P(=O)(O)O |
| 41200 | CCCCC(NC(CC(C)C)C(=O)N[C@@H](Cc1ccc(OC)cc1)C(=O)NC)P(=O)(O)O (stereo not given in full) |
| 37000 | CNC(=O)CP(=O)(O)C[C@@H](CC(C)C)C(=O)N[C@@H](Cc1ccc(OC)cc1)C(=O)NC |
| 300 | CC[C@@H](N[C@@H](CC(C)C)C(=O)N[C@@H](Cc1ccc(OC)cc1)C(=O)NC)P(=O)(O)O |
| 150 | CC[C@H](N[C@@H](CC(C)C)C(=O)N[C@@H](Cc1nc2ccccc2[nH]1)C(=O)NC)P(=O)(O)O |
| > 100000 | CNC(=O)[C@H](Cc1ccc(OC)cc1)NC(=O)C(CC(C)C)NC(C)P(C)(=O)O (stereo not given in full) |
| 400 | CNC(=O)[C@H](Cc1ccccc1)NC(=O)[C@H](CC(C)C)N[C@@H](CCc1ccccc1)P(=O)(O)O |
| 470 | CC[C@H](N[C@@H](CC(C)C)C(=O)N[C@@H](Cc1ccc(OC)cc1)C(=O)NC)P(=O)(O)O |
| 740 | CC[C@@H](N[C@@H](CC(C)C)C(=O)N[C@@H](CCCCN)C(=O)NC)P(=O)(O)O |
| 1360 | CC[C@H](N[C@@H](CC(C)C)C(=O)N[C@@H](CC(=O)NCCN1CCCC1)C(=O)NC)P(=O)(O)O |
| 2900 | CNC(=O)[C@H](Cc1ccc(OC)cc1)NC(=O)C(CC(C)C)NC(C(C)C)P(=O)(O)O (stereo not given in full) |
| > 10000 | CNC(=O)[C@H](Cc1ccc(OC)cc1)NC(=O)[C@H](CC(C)C)N[C@H](C)C(=O)O |
| 490 | CC[C@H](N[C@@H](CC(C)C)C(=O)N[C@@H](CCCN(C)C)C(=O)NC)P(=O)(O)O |
| 50 | CC[C@H](N[C@@H](CC(C)C)C(=O)N[C@@H](Cc1c[nH]c2ccccc12)C(=O)NC)P(=O)(O)O |
| 230 | CC[C@H](N[C@@H](CC(C)C)C(=O)N[C@@H](Cc1ccccc1)C(=O)NC)P(=O)(O)O |
| 1560 | CNC(=O)[C@H](Cc1ccccc1)NC(=O)[C@H](CC(C)C)N[C@@H](CC(C)C)P(=O)(O)O |
| 39300 | CC[C@@H](N[C@H](CC(C)C)C(=O)N[C@@H](Cc1ccc(OC)cc1)C(=O)NC)P(=O)(O)O |
